Assay [1] has as its system KG-1a. The assay can be described thus: Induction of myeloid differentiation in human KG-1a cells at 20 nM assessed as appearance of nuclear segmentation measured after 12 hrs by Liu's staining method. Type of assay: functional, cell-based. Summed up: (§1)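 Cells exposed 12 h were spun onto slides by cytospin. They were stained with Liu's reagent A for 1 min, then reagent B for 2.5 min, and morphology was examined by light microscopy.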

The subject of assay [2] is HL-60. The assay is described as follows: Induction of myeloid differentiation in human HL-60 cells at 20 nM assessed as appearance of nuclear segmentation measured after 12 hrs by Liu's staining method. It is filed as functional, cell-based. Summed up:
as §1

The subject of assay [3] is KG-1a. The assay can be described thus: Induction of myeloid differentiation in human KG-1a cells at 20 nM assessed as reduction of nucleus to cytoplasm ratio measured after 12 hrs by Liu's staining method. It is filed as functional, cell-based. In a few lines:
as §1

Assay [4] relates to HL-60. The assay can be described thus: Induction of myeloid differentiation in human HL-60 cells at 20 nM assessed as reduction of nucleus to cytoplasm ratio measured after 12 hrs by Liu's staining method. Type of assay: functional, cell-based. In a few lines:
as §1

The subject of assay [5] is U-937. The assay is described as follows: Induction of myeloid differentiation in human U-937 cells at 20 nM assessed as decrease in G9a mRNA expression measured after 48 hrs by RT-PCR assay. It is filed as functional, cell-based. Summed up:
(§2)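 Treatment was 48 h. Total RNA (1 µg) was reverse transcribed, then SYBR green real-time PCR was run with actin as internal control: 95 °C 5 min, then 30 cycles of 95 °C/45 s, 60 °C/45 s, 72 °C/45 s. Mean ± s.e. of three independent experiments, compared with untreated control.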

The subject of assay [6] is U-937. The assay can be described thus: Induction of myeloid differentiation in human U-937 cells at 20 nM assessed as decrease in SUV39H1 mRNA expression measured after 48 hrs by RT-PCR assay. It is filed as functional, cell-based. In a few lines:
as §2

The subject of assay [7] is KG-1a. The assay is described as follows: Induction of myeloid differentiation in human KG-1a cells at 20 nM assessed as decrease in G9a mRNA expression measured after 48 hrs by RT-PCR assay. Type of assay: functional, cell-based. In a few lines: as §2
The subject of assay [8] is KG-1a. The assay is described as follows: Induction of myeloid differentiation in human KG-1a cells at 20 nM assessed as decrease in SUV39H1 mRNA expression measured after 48 hrs by RT-PCR assay. It is filed as functional, cell-based. In a few lines: as §2
Assay [9] concerns HL-60. The assay is described as follows: Induction of myeloid differentiation in human HL-60 cells at 20 nM assessed as decrease in G9a mRNA expression measured after 48 hrs by RT-PCR assay. It is filed as functional, cell-based. Summed up:
as §2

For assay [10], the system named is HL-60. The assay is described as follows: Induction of myeloid differentiation in human HL-60 cells at 20 nM assessed as decrease in SUV39H1 mRNA expression measured after 48 hrs by RT-PCR assay. It is filed as functional, cell-based. Summed up:
as §2

The test system of assay [11] is KG-1a. The assay is described as follows: Induction of myeloid differentiation in human KG-1a cells at 20 nM assessed as increase in CD11b mRNA expression measured after 48 hrs by RT-PCR assay. Type of assay: functional, cell-based. Summed up: as §2
The subject of assay [12] is U-937. The assay is described as follows: Induction of myeloid differentiation in human U-937 cells at 20 nM assessed as increase in CD11b mRNA expression measured after 48 hrs by RT-PCR assay. Type of assay: functional, cell-based. In a few lines:
as §2

The subject of assay [13] is HL-60. The assay is described as follows: Induction of myeloid differentiation in human HL-60 cells at 20 nM assessed as increase in CD11b mRNA expression measured after 48 hrs by RT-PCR assay. Type of assay: functional, cell-based. In a few lines: as §2
The test system of assay [14] is HL-60. The assay can be described thus: Induction of myeloid differentiation in human HL-60 cells at 20 nM in combination with 0.5 uM SAHA measured after 12 hrs by Liu's staining method. It is filed as functional, cell-based. In a few lines:
(§3)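 Cells received single epigenetic inhibitors or combinations and were collected by cytospin. After Liu's staining (reagent A 1 min, reagent B 2.5 min), differentiated cells were counted under a light microscope. Mean ± s.e. of three independent experiments.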

Assay [15] concerns KG-1a. The assay is described as follows: Induction of myeloid differentiation in human KG-1a cells at 20 nM in combination with 0.5 uM SAHA measured after 12 hrs by Liu's staining method. It is filed as functional, cell-based. Summed up: as §3
The test system of assay [16] is U-937. The assay is described as follows: Induction of myeloid differentiation in human U-937 cells at 20 nM in combination with 0.5 uM SAHA measured after 12 hrs by Liu's staining method. Type of assay: functional, cell-based. In a few lines:
as §3

For assay [17], the target named is T1, Histone-lysine N-methyltransferase SUV39H1 (Homo sapiens) (UniProt O43463).
T1 sequence (whole entry): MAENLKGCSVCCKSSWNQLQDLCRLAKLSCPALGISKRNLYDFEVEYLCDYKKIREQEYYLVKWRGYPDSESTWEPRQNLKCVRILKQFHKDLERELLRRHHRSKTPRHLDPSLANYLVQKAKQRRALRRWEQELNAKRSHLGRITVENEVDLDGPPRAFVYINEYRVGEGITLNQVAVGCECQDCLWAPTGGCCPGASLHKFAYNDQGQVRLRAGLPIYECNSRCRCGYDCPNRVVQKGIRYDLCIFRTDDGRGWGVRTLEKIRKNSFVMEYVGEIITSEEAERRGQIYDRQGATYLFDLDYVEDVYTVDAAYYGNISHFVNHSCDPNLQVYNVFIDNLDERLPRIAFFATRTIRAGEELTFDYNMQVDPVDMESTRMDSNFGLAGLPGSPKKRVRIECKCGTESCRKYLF
Conditions: U-937, dose 20.0 nM, time 48.0 hrs.

The target of assay [18] is T1, Histone-lysine N-methyltransferase SUV39H1 (Homo sapiens). Conditions: KG-1a, dose 20.0 nM, time 48.0 hrs.
The target is the same in assay [19]. The following applies: HL-60, dose 20.0 nM, time 48.0 hrs.
For assay [20] the target is unchanged. The following applies: U-937, dose 20.0 nM, time 48.0 hrs. This is another data set of the same source.
Assay [21] has the same target. Conditions: KG-1a, dose 20.0 nM, time 48.0 hrs. The source holds these as a separate data set.
The target is the same in assay [22]. Conditions: HL-60, dose 20.0 nM, time 48.0 hrs. This is another data set of the same source.
For assay [23] the target is unchanged. The following applies: U-937, dose 20.0 nM, time 48.0 hrs. The source holds these as a separate data set.
Assay [24] shares this target. Conditions: KG-1a, dose 20.0 nM, time 48.0 hrs. The source holds these as a separate data set.
For assay [25] the target is unchanged. Conditions: HL-60, dose 20.0 nM, time 48.0 hrs. This is another data set of the same source.
For assay [26] the target is unchanged. Conditions: U-937, dose 20.0 nM, time 48.0 hrs. This is another data set of the same source.
Assay [27] has the same target. The following applies: KG-1a, dose 20.0 nM, time 48.0 hrs. This is another data set of the same source.
Assay [28] has the same target. The following applies: HL-60, dose 20.0 nM, time 48.0 hrs. The source holds these as a separate data set.
For assay [29], the system named is U-937. The assay is described as follows: Induction of myeloid differentiation in human U-937 cells at 0.5 uM measured after 12 hrs by Liu's staining method. Type of assay: functional, cell-based. In a few lines:
(§4)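 Cells treated for 12 h, spun onto slides by cytospin, stained with Liu's reagent A for 1 min and then reagent B for 2.5 min. Morphology read by light microscopy. KG-1a was grown in IMDM with 15% FBS; HL-60 and U937 in RPMI with 10% FBS.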

Assay [30] deals with KG-1a. The assay can be described thus: Induction of myeloid differentiation in human KG-1a cells at 0.5 uM measured after 12 hrs by Liu's staining method. It is filed as functional, cell-based. In a few lines: as §4
The subject of assay [31] is HL-60. The assay can be described thus: Induction of myeloid differentiation in human HL-60 cells at 0.5 uM measured after 12 hrs by Liu's staining method. It is filed as functional, cell-based. Summed up: as §4

3 compounds from ChEMBL document CHEMBL5674867, “The SUV39H1 inhibitor chaetocin induces differentiation and shows synergistic cytotoxicity with other epigenetic drugs in acute myeloid leukemia cells” (Blood Cancer J, 2015) can be followed below.

SMILES strings stand for the structures. Calls of active or inactive are those of the source. No cut-off for these calls is given here.

For the compound `CN1C(=O)[C@@]23C[C@]4([C@]56C[C@@]78SS[C@@](CO)(C(=O)N7[C@H]5Nc5ccccc56)N(C)C8=O)c5ccccc5N[C@@H]4N2C(=O)[C@]1(CO)SS3`, the outcome in the assay on KG-1a [1], with HL-60 [2], in the assay on KG-1a [3], in the assay on HL-60 [4], in the assay with KG-1a [7] and in the assay with KG-1a [8] was Active. In addition, the outcome in the assay on HL-60 [9], in the assay with HL-60 [10], in the assay on KG-1a [11], in the assay on U-937 [12] and in the assay with HL-60 [13] was Active. The result with U-937 [5], in the assay on U-937 [6], in the assay on HL-60 [14], with KG-1a [15] and in the assay with U-937 [16] was inactive. In addition, the inhibition result in [17], in assay [20], in [23] and in [26] was “inactive” each time. Further, the inhibition result in assay [18], in assay [19], in assay [21], in assay [22], in assay [24] and in assay [25] was “Active” in each case. For the same compound, the inhibition entry in [27] and in [28] was “Active” throughout.

On to `O=C(CCCCCCC(=O)Nc1ccccc1)NO`, for which the outcome in the assay on U-937 [29], with KG-1a [30] and in the assay with HL-60 [31] was Active.

For `CN1C(=O)[C@@]23C[C@]4([C@]56C[C@@]78SS[C@@](CO)(C(=O)N7[C@H]5Nc5ccccc56)N(C)C8=O)c5ccccc5N[C@@H]4N2C(=O)[C@]1(CO)SS3.O=C(CCCCCCC(=O)Nc1ccccc1)NO`, the outcome in the assay with HL-60 [14], in the assay with KG-1a [15] and in the assay with U-937 [16] was inactive.
